High-throughput results: PubChem BioAssay, several laboratories
Shown are actives, neighbours in structure and some others; about 2% of the full set was active somewhere.
HIF activator: HIF pathway transcriptional activation; U2OS HRE-luciferase reporter, luminescence; normalized: DMSO 0%, desferrioxamine 100%; activation, % at 7.5 µM (by protocol); 300,000 tested, 0.32% active; AID 1910;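 active = mean activation of at least 10% of the iron chelator positive control signal, with at least half of replicates also reaching 10%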
TROY signal inh: inhibitors of TROY-dependent NF-kB signaling; Q293 LMP1-TROYcd NF-kB luciferase reporter, 4 h; inhibition, % at 10 µM; 360,000 tested, 0.98% active; AID 1347056;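 active = compounds whose plate-normalised and pattern-corrected inhibition of the luciferase reporter signal at the single screening dose is 50% or more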
NR2E3 ag-1: NR2E3 (human) agonism; GST-NR2E3/biotin-RetCOR TR-FRET, 1536-well; 320,000 tested, 0.12% active; AID 2300; inhibition of corepressor binding, % at 4.78 µM;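 active = percent inhibition above the cutoff of mean plus 3 SD of all tested compounds, set per screening campaign, cut at about 20% in these data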;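 note: 0% = DMSO wells and 100% = biotin wells as full block of FRET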
Target sequence (Q9Y5X4 whole entry, looked up): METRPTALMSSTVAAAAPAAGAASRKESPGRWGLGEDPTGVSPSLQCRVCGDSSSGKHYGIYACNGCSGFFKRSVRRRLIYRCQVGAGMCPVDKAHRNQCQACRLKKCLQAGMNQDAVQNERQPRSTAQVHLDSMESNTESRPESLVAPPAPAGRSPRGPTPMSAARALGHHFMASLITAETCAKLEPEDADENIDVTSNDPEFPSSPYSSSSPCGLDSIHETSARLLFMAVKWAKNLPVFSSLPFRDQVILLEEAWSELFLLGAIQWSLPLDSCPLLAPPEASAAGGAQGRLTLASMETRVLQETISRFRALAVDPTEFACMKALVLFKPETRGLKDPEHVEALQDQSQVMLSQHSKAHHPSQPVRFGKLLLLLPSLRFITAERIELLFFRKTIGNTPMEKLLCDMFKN
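Material: NR2E3–RetCOR corepressor complex / Amount: 1.35 nM GST-NR2E3 / Medium: Tris pH 7.5 / Compound: single nominal compound dose of 4.8 µM / Incubation: 5 h at 4 °C / Technique: TR-FRET, Eu(K)-anti-GST donor, streptavidin-D2 acceptor, ex 340, em 617/671 nm / Read-out basis: percent loss of FRET ratio relative to control wells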
NR2E3 ag-2: activates human NR2E3 receptor; Q9Y5X4; CHO-S Gal4-NCOR/VP16-NR2E3 two-hybrid, luciferase; inhibition of corepressor binding, % at 3.98 µM; 360,000 tested, 0.35% active; AID 602229;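 active = inhibition above the mean of all tested compounds plus 3 SD, cut at about 70% in these data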;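 note: 0% = DMSO with NR2E3 transfected cells and 100% = cells lacking NR2E3 construct; higher means lower luciferase signal from less NR2E3 corepressor binding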
LMP1 NFkB inh: inhibitors of Epstein-Barr LMP1-induced NF-kappaB reporter; LMP1-induced NF-kappaB luciferase reporter cells, luminescence; inhibition, % at 12.5 µM; 350,000 tested, 0.69% active; AID 504558; in the data active = inhibition above about 41%;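 note: 0% = neutral control wells and 100% = reference inhibitor control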
An asterisk follows results filed as active; . = no result shown.

SMILES	HIF activator	TROY signal inh	NR2E3 ag-1	NR2E3 ag-2	LMP1 NFkB inh
Cc1cccc(OCc2n(CC(=O)OC3CC(C)CCC3C(C)C)c3ccccc3[n+]2C)c1 (configuration not stated)	-0.8	64.2*	1.7	-19.1	-14.6
COc1ccccc1NS(=O)(=O)c1cccc(NC(=O)NCCCl)c1	-0.5	-12.3	-0.2	-8.6	-0.3
O=[N+]([O-])c1ccc(-c2c(O)c3ccccc3c3nc4ccccc4nc23)cc1	-0.4	54.0*	1.8	12.2	8.9
COCCNC(=S)N/N=C/c1ccccc1C(=O)O	-0.6	-25.3	0.8	13.2	-2.9
OCCN1CCN(c2ncnc3c2ncn3[C@H]2CN(Cc3cccc(C(F)(F)F)c3)C[C@@H](CO)O2)CC1	.	-7.2	.	-12.5	.
CCCC(=O)N(Cc1cc(=O)[nH]c2ccccc12)c1ccc(C)cc1C	-7.7	-1.9	.	-11.7	-0.1
Cc1ccc(S(=O)(=O)NC(CC(C)C)C(=O)NCC(c2ccco2)N2CCCCC2)cc1 (configuration not stated)	.	88.3*	-0.2	-12.8	49.1*
C/C(=N\NC(=S)NC1CCCCC1)c1cccc(C(F)(F)F)c1	-0.4	-24.5	-5.8	-11.0	-0.2
Cc1c(C)n(CCCN(C)C)c2ncnc(Nc3ccccc3)c12	-0.2	7.9	-3.6	1.4	2.3
O=[N+]([O-])c1ccc(O)c(/C=N/Nc2nc3ccccc3[nH]2)c1	-2.3	-40.2	-0.1	-44.2	28.4
Cc1ccc(OCC(=O)c2c(O)c3ccccc3oc2=O)cc1C	-0.2	61.8*	-5.3	-6.4	-2.9
CCCc1ccc(-c2ccc(F)c(N)c2)nc1	-2.4	63.3*	3.5	-89.8	69.3*
COc1ccc(NC(=O)Nc2ccc(CC(=O)O)cc2)cc1	27.1*	-13.5	1.0	-0.8	0.3
Cc1cc(=O)[nH]c(SCc2ccc(Cl)cc2Cl)n1	0.8	6.0	-1.8	21.0	1.9
CCSc1nnnn1-c1ccccc1	0.1	5.8	3.0	-20.0	-3.6
CCn1nc(NS(=O)(=O)c2ccc(NC(C)=O)cc2)c2cc3cccc(C)c3nc21	51.2*	1.0	-3.1	-15.7	2.5
O=C(CSc1c[nH]c2ccccc12)NCc1ccc2c(c1)OCO2	44.3*	11.7	-2.3	0.6	0.1
Cc1ccc2nc3sc(C(=O)N4CCOCC4)c(N)c3cc2c1	-5.8	11.9	-2.1	-51.2	63.6*
CCCCc1ccc(-c2ccc(Br)cc2)nc1	1.2	0.9	0.7	-82.8	-33.1
Cc1cccc(C(=O)NC2C(=O)NNC2c2ccc(Cl)cc2)c1 (configuration not stated)	0.1	-10.5	7.2	-20.2	4.9
Cc1cc(C)c2c(=O)[nH]c(SCc3ccccc3C)nc2n1	-0.2	4.4	-1.4	-20.3	-4.1
CC(C)n1c(-c2ccc(N(C)C)cc2)nc2ccccc21	.	28.5	-2.2	-155.9	-9.1
C/C(=N\NS(=O)(=O)c1ccc([N+](=O)[O-])cc1)c1cccs1	0.2	-1.8	-0.3	9.9	57.8*
C/C(=N\NC(=O)c1ccc(-c2ccccc2)cc1)C1C(=O)c2ccccc2C1=O	-0.4	56.4*	1.3	18.4	8.1
CCN=c1scc(C)n1/N=C/c1cc(Br)c(O)c(Br)c1	-0.9	53.2*	-3.4	-26.2	7.2
SMILES	HIF activator	TROY signal inh	NR2E3 ag-1	NR2E3 ag-2	LMP1 NFkB inh
COc1ccc(OC)c(NC2c3ncccc3C(=O)N2Cc2ccco2)c1 (configuration not stated)	-0.5	6.0	0.3	12.1	-2.5
COc1cc(OCc2ccccc2)c(OC)c(OCc2ccccc2)c1	.	-16.9	.	-50.2	-9.4
Cc1ccc(C)c(S(=O)(=O)N2CCN(Cc3ccc(O)c4ncccc34)CC2)c1	28.9*	1.3	5.4	-21.6	19.2
CC(=O)N1c2ccc(S(=O)(=O)N3CCC(C(=O)NC(C)c4ccccc4)CC3)cc2CC1C (configuration not stated)	-0.3	-10.6	0.3	2.1	2.5
Cc1cccc(-n2c(O)c(C=Nc3ccccc3O)c3ccccc3c2=O)n1	-0.8	-11.4	1.6	-3.1	-7.7
CC(C)Cn1c(N)c(C(=O)NCC2CCCO2)c2nc3ccccc3nc21 (configuration not stated)	-0.9	50.7*	3.7	19.2	0.8
O=C(Nc1cccc(Cl)c1)Nc1ccnc(-c2cccnc2)n1	-0.3	17.1	-2.6	-10.9	58.2*
O=C(/C=C/c1ccnc2ccccc12)c1cccs1	3.0	70.3*	-0.9	-149.0	3.5
Cc1ccc(/C=C2/C(=O)ON=C2c2ccccc2)o1	1.5	-7.7	-0.7	-29.9	-14.0
COc1cc(-c2coc3c(C(=O)NCc4ccc(N(C)C)cc4)cccc23)ccc1O	.	-12.1	.	-111.3	.
N#CC(C#N)=C1C=CC=CN1/C(=C\c1ccco1)C(=O)c1ccccc1	.	69.1*	2.7	38.1	0.0
CCN(C(=O)CSc1n[nH]c(N)n1)C1CCCCC1	.	1.3	.	-10.6	-3.9
Clc1ccccc1Nc1nnc(-c2ccncc2)s1	-1.2	59.8*	0.3	-130.8	36.2
COc1cc(OC)cc(-c2c(C#Cc3ccsc3)c3cc(-c4cc(OC)c(OC)c(OC)c4)ccc3n2C)c1	.	-29.4	.	-14.0	89.2*
O=C1CC(NC23CC4CC(CC(C4)C2)C3)C(=O)N1c1ccc2c(c1)OCO2 (configuration not stated)	1.2	55.7*	1.9	-16.0	-3.8
Cc1ccccc1CSc1nc(C(C)(C)C)cc(=O)[nH]1	0.2	64.7*	2.6	0.8	-10.6
Cc1cc(NC(=O)CCC(=O)N(CC(=O)NC2CCCC2)c2cccc(F)c2)no1	-0.2	22.7	-2.7	-1.9	-3.3
CCC(C)(C)NC(=O)C(c1cccc(OC)c1OC)N(CCOC)C(=O)CCC(=O)Nc1cc(C)on1 (configuration not stated)	-0.6	-5.5	5.0	-9.9	-0.9
C[C@H](O)[C@@H]1C(=O)N2CCc3c([nH]c4ccccc34)[C@@H]2C[C@@H]1N(C)C(=O)c1cc(Cl)cc(Cl)c1	.	28.5	.	-14.2	.
COC(=O)c1sc(-c2ccc(C(C)(C)C)cc2)cc1NC(=O)c1ccccc1C(=O)O	3.0	52.0*	1.7	-98.4	-20.6
CN1CCN(S(=O)(=O)c2ccc(NC(=O)c3ccccc3F)cc2)CC1	2.0	-5.2	0.7	-11.6	0.6
CN(C)CCCNC(NC(=O)/C=C/c1ccccc1)C(Cl)(Cl)Cl (configuration not stated)	0.0	-13.5	-3.2	-20.4	2.7
O=S(=O)(NC1c2cccc3cccc(c23)C1Sc1ncccn1)c1ccccc1 (configuration not stated)	-0.3	91.5*	2.2	-4.1	60.6*
COc1ccccc1/C=N\Nc1ccccc1[N+](=O)[O-]	3.7	-40.2	-0.9	-109.1	-39.1
CCCc1cc(N2CCOCC2)n2ncc(-c3ccccc3)c2n1	-44.1	51.5*	.	-8.9	-3.3
